Measured values as given in ChEMBL document CHEMBL1833842, “1,3-Dihydro-2H-indol-2-ones derivatives: design, synthesis, in vitro antibacterial, antifungal and antitubercular study” (2011).
≈ marks a conversion by molar mass, not a printed value.

Legend:
[1] = test system: Mycobacterium tuberculosis; test: Antituberculosis activity against 5 x 10^4 bacilli per tube Mycobacterium tuberculosis H37Rv assessed as growth inhibition at 62.5 ug/mL incubated for 24 hrs measured after 28 days; assay type: functional; conditions: read-out: GI
How it was run: (§1)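 Conventional Lowenstein-Jensen method. Compound dilutions were made from a DMSO stock and added to liquid L-J medium, which was sterilized by inspissation. Tubes were incubated 24 h at 37 °C, then streaked with H37Rv (5 × 10⁴ bacilli per tube) harvested into 0.85% saline. Growth was checked at 12, 22 and 28 days at 37 °C against medium-only controls. MIC was the concentration giving no colonies or <20 colonies.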

Pseudomonas aeruginosa = test: Antibacterial activity against 10^8 CFU/mL Pseudomonas aeruginosa MTCC 1688 by broth microdilution method; assay type: functional
How it was run: (§2)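 MTCC bacterial strains from IMTECH Chandigarh were grown in Mueller-Hinton broth, which was also used to dilute the compounds. Inoculum was turbidity-adjusted to 10⁸ CFU/mL, and DMSO served as diluent. Compounds from a 2000 stock were screened first at 500, 250 and 125; actives were retested in a second dilution series. Tubes were incubated overnight at 37 °C, and MIC was the lowest concentration with no visible growth. Clear tubes were subcultured overnight at 37 °C to tell bacteriostatic from bactericidal.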

Salmonella typhi = test: Antibacterial activity against 10^8 CFU/mL Salmonella typhi MTCC 98 by broth microdilution method; assay type: functional, Salmonella enterica subsp. enterica serovar Typhi; conditions: Salmonella enterica
How it was run: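 Broth microdilution in Mueller-Hinton broth with MTCC strains, inoculum adjusted by turbidity to 10⁸ CFU/mL. Compounds were diluted from DMSO. Primary screen used 500, 250 and 125 concentrations, and actives were serially diluted further. Tubes were incubated overnight at 37 °C. MIC was the lowest concentration with no visible growth. Clear tubes were subcultured overnight at 37 °C to judge bacteriostatic versus bactericidal.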

Candida albicans = test: Antifungal activity against 10^8 CFU/mL Candida albicans MTCC 227 by broth microdilution method; assay type: functional
How it was run: (§3)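 Fungal MTCC cultures came from IMTECH Chandigarh. Mueller-Hinton broth served as growth and dilution medium, with DMSO as diluent. Inoculum was set to 10⁸ CFU/mL by turbidity. Serial dilutions from a 2000 stock gave a primary screen at 500, 250 and 125, followed by a secondary dilution series for actives. MIC was the lowest concentration inhibiting growth.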

Aspergillus niger = test: Antifungal activity against 10^8 CFU/mL Aspergillus niger MTCC 282 by broth microdilution method; assay type: functional; how it was run: as §3
Staphylococcus aureus = test: Antibacterial activity against 10^8 CFU/mL Staphylococcus aureus MTCC 96 by broth microdilution method; assay type: functional; how it was run: as §2
Bacillus subtilis = test: Antibacterial activity against 10^8 CFU/mL Bacillus subtilis MTCC 441 by broth microdilution method; assay type: functional; how it was run: as §2
Aspergillus clavatus = test: Antifungal activity against 10^8 CFU/mL Aspergillus clavatus MTCC 1323 by broth microdilution method; assay type: functional; how it was run: as §3
Escherichia coli = test: Antibacterial activity against 10^8 CFU/mL Escherichia coli MTCC 443 by broth microdilution method; assay type: functional; how it was run: as §2
[2] = test system: Mycobacterium tuberculosis; test: Antituberculosis activity against 5 x 10^4 inoculum per tube Mycobacterium tuberculosis H37Rv after 24 hrs by Lowenstein-Jensen method; assay type: functional; how it was run: as §1
Klebsiella pneumoniae = test: Antibacterial activity against 10^8 CFU/mL Klebsiella pneumoniae MTCC 109 by broth microdilution method; assay type: functional; how it was run: as §2
Streptococcus pyogenes = test: Antibacterial activity against 10^8 CFU/mL Streptococcus pyogenes MTCC 442 by broth microdilution method; assay type: functional; how it was run: as §2
[3] = test system: Mycobacterium tuberculosis; test: Antituberculosis activity against 5 x 10^4 bacilli per tube Mycobacterium tuberculosis H37Rv assessed as growth inhibition at 250 ug/mL incubated for 24 hrs measured after 28 days; assay type: functional; conditions: read-out: GI; how it was run: as §1
[4] = test system: Mycobacterium tuberculosis; test: Antituberculosis activity against 5 x 10^4 bacilli per tube Mycobacterium tuberculosis H37Rv assessed as growth inhibition at 50 ug/mL incubated for 24 hrs measured after 28 days; assay type: functional; conditions: read-out: GI; how it was run: as §1
[5] = test system: Mycobacterium tuberculosis; test: Antituberculosis activity against 5 x 10^4 bacilli per tube Mycobacterium tuberculosis H37Rv assessed as growth inhibition at 0.20 ug/mL incubated for 24 hrs measured after 28 days; assay type: functional; conditions: read-out: GI; how it was run: as §1
[6] = test system: Mycobacterium tuberculosis; test: Antituberculosis activity against 5 x 10^4 bacilli per tube Mycobacterium tuberculosis H37Rv assessed as growth inhibition at 100 ug/mL incubated for 24 hrs measured after 28 days; assay type: functional; conditions: read-out: GI; how it was run: as §1
[7] = test system: Mycobacterium tuberculosis; test: Antituberculosis activity against 5 x 10^4 inoculum per tube Mycobacterium tuberculosis H37Rv assessed as growth inhibition at 500 ug/mL incubated for 24 hrs measured after 28 days; assay type: functional; conditions: read-out: GI; how it was run: as §1
[8] = test system: Mycobacterium tuberculosis; test: Antituberculosis activity against 5 x 10^4 bacilli per tube Mycobacterium tuberculosis H37Rv assessed as growth inhibition at 40 ug/mL incubated for 24 hrs measured after 28 days; assay type: functional; conditions: read-out: GI; how it was run: as §1

## CC1=C(c2nnc(/N=C3\C(=O)Nc4ccc(Cl)cc43)s2)C(c2ccccc2)NC(=S)N1 (stereo not drawn)
[1]
  inhibition of growth at 62.5 µg/mL: 99%
Pseudomonas aeruginosa
  MIC99: 100 µg/mL (≈ 214 µM)
Salmonella typhi
  MIC99: 200 µg/mL (≈ 428 µM)
Candida albicans
  MIC: 500 µg/mL (≈ 1070 µM)
Aspergillus niger
  MIC: 500 µg/mL (≈ 1070 µM)
Staphylococcus aureus
  MIC99: 200 µg/mL (≈ 428 µM)
Bacillus subtilis
  MIC99: 100 µg/mL (≈ 214 µM)
Aspergillus clavatus
  MIC: 500 µg/mL (≈ 1070 µM)
Escherichia coli
  MIC99: 200 µg/mL (≈ 428 µM)
[2]
  MIC: 62.5 µg/mL (≈ 134 µM)
Klebsiella pneumoniae
  MIC99: 200 µg/mL (≈ 428 µM)
Streptococcus pyogenes
  MIC99: 200 µg/mL (≈ 428 µM)

## CC1=C(c2nnc(/N=C3\C(=O)Nc4ccc(Br)cc43)s2)C(c2ccccc2)NC(=S)N1 (stereo not drawn)
[3]
  inhibition of growth at 250 µg/mL: 98%
Pseudomonas aeruginosa
  MIC99: 200 µg/mL (≈ 391 µM)
Salmonella typhi
  MIC99: 250 µg/mL (≈ 489 µM)
Candida albicans
  MIC: 500 µg/mL (≈ 978 µM)
Aspergillus niger
  MIC: 500 µg/mL (≈ 978 µM)
Staphylococcus aureus
  MIC99: 100 µg/mL (≈ 196 µM)
Bacillus subtilis
  MIC99: 100 µg/mL (≈ 196 µM)
Aspergillus clavatus
  MIC: 500 µg/mL (≈ 978 µM)
Escherichia coli
  MIC99: 200 µg/mL (≈ 391 µM)
[2]
  MIC: 250 µg/mL (≈ 489 µM)
Klebsiella pneumoniae
  MIC99: 200 µg/mL (≈ 391 µM)
Streptococcus pyogenes
  MIC99: 100 µg/mL (≈ 196 µM)

## CC1=C(c2nnc(/N=C3\C(=O)Nc4ccc([N+](=O)[O-])cc43)s2)C(c2ccccc2)NC(=O)N1 (stereo not drawn)
[1]
  inhibition of growth at 62.5 µg/mL: 99%
Pseudomonas aeruginosa
  MIC99: 100 µg/mL (≈ 217 µM)
Salmonella typhi
  MIC99: 200 µg/mL (≈ 433 µM)
Candida albicans
  MIC: 250 µg/mL (≈ 542 µM)
Aspergillus niger
  MIC: 250 µg/mL (≈ 542 µM)
Staphylococcus aureus
  MIC99: 200 µg/mL (≈ 433 µM)
Bacillus subtilis
  MIC99: 200 µg/mL (≈ 433 µM)
Aspergillus clavatus
  MIC: 500 µg/mL (≈ 1080 µM)
Escherichia coli
  MIC99: 62.5 µg/mL (≈ 135 µM)
[2]
  MIC: 62.5 µg/mL (≈ 135 µM)
Klebsiella pneumoniae
  MIC99: 200 µg/mL (≈ 433 µM)
Streptococcus pyogenes
  MIC99: 250 µg/mL (≈ 542 µM)

## CC1=C(c2nnc(/N=C3\C(=O)Nc4ccc(F)cc43)s2)C(c2ccccc2)NC(=O)N1 (stereo not drawn)
Pseudomonas aeruginosa
  MIC99: 62.5 µg/mL (≈ 144 µM)
Salmonella typhi
  MIC99: 100 µg/mL (≈ 230 µM)
Candida albicans
  MIC: 100 µg/mL (≈ 230 µM)
Aspergillus niger
  MIC: 100 µg/mL (≈ 230 µM)
Staphylococcus aureus
  MIC99: 62.5 µg/mL (≈ 144 µM)
Bacillus subtilis
  MIC99: 100 µg/mL (≈ 230 µM)
[4]
  inhibition of growth at 50 µg/mL: 99%
Aspergillus clavatus
  MIC: 200 µg/mL (≈ 460 µM)
Escherichia coli
  MIC99: 100 µg/mL (≈ 230 µM)
[2]
  MIC: 50 µg/mL (≈ 115 µM)
Klebsiella pneumoniae
  MIC99: 100 µg/mL (≈ 230 µM)
Streptococcus pyogenes
  MIC99: 100 µg/mL (≈ 230 µM)

## CC1=C(c2nnc(/N=C3\C(=O)Nc4ccc([N+](=O)[O-])cc43)s2)C(c2ccccc2)NC(=S)N1 (stereo not drawn)
[1]
  inhibition of growth at 62.5 µg/mL: 99%
Pseudomonas aeruginosa
  MIC99: 100 µg/mL (≈ 209 µM)
Salmonella typhi
  MIC99: 100 µg/mL (≈ 209 µM)
Candida albicans
  MIC: 250 µg/mL (≈ 524 µM)
Aspergillus niger
  MIC: 100 µg/mL (≈ 209 µM)
Staphylococcus aureus
  MIC99: 100 µg/mL (≈ 209 µM)
Bacillus subtilis
  MIC99: 100 µg/mL (≈ 209 µM)
Aspergillus clavatus
  MIC: 250 µg/mL (≈ 524 µM)
Escherichia coli
  MIC99: 62.5 µg/mL (≈ 131 µM)
[2]
  MIC: 62.5 µg/mL (≈ 131 µM)
Klebsiella pneumoniae
  MIC99: 100 µg/mL (≈ 209 µM)
Streptococcus pyogenes
  MIC99: 200 µg/mL (≈ 419 µM)

## NNC(=O)c1ccncc1 [ISONIAZID]
[5]
  inhibition of growth at 0.2 µg/mL: 99%
[2]
  MIC: 0.2 µg/mL (≈ 1.46 µM)

## CC1=C(c2nnc(/N=C3\C(=O)Nc4ccc(Cl)cc43)s2)C(c2ccccc2)NC(=O)N1 (stereo not drawn)
Pseudomonas aeruginosa
  MIC99: 200 µg/mL (≈ 444 µM)
Salmonella typhi
  MIC99: 200 µg/mL (≈ 444 µM)
Candida albicans
  MIC: > 1000 µg/mL
Aspergillus niger
  MIC: 500 µg/mL (≈ 1110 µM)
Staphylococcus aureus
  MIC99: 200 µg/mL (≈ 444 µM)
Bacillus subtilis
  MIC99: 200 µg/mL (≈ 444 µM)
Aspergillus clavatus
  MIC: 500 µg/mL (≈ 1110 µM)
[6]
  inhibition of growth at 100 µg/mL: 98%
Escherichia coli
  MIC99: 100 µg/mL (≈ 222 µM)
[2]
  MIC: 100 µg/mL (≈ 222 µM)
Klebsiella pneumoniae
  MIC99: 200 µg/mL (≈ 444 µM)
Streptococcus pyogenes
  MIC99: 200 µg/mL (≈ 444 µM)

## CC1(C)S[C@@H]2[C@H](NC(=O)[C@H](N)c3ccccc3)C(=O)N2[C@H]1C(=O)O [AMPICILLIN]
Pseudomonas aeruginosa
  MIC99: 100 µg/mL (≈ 286 µM)
Salmonella typhi
  MIC99: 100 µg/mL (≈ 286 µM)
Staphylococcus aureus
  MIC99: 250 µg/mL (≈ 715 µM)
Bacillus subtilis
  MIC99: 100 µg/mL (≈ 286 µM)
Escherichia coli
  MIC99: 100 µg/mL (≈ 286 µM)
Klebsiella pneumoniae
  MIC99: 100 µg/mL (≈ 286 µM)
Streptococcus pyogenes
  MIC99: 100 µg/mL (≈ 286 µM)

## CC1=C(c2nnc(/N=C3\C(=O)Nc4ccccc43)s2)C(c2ccccc2)NC(=S)N1 (stereo not drawn)
Pseudomonas aeruginosa
  MIC99: 200 µg/mL (≈ 462 µM)
Salmonella typhi
  MIC99: 200 µg/mL (≈ 462 µM)
Candida albicans
  MIC: > 1000 µg/mL
[7]
  inhibition of growth at 500 µg/mL: 98%
Aspergillus niger
  MIC: 500 µg/mL (≈ 1160 µM)
Staphylococcus aureus
  MIC99: 200 µg/mL (≈ 462 µM)
Bacillus subtilis
  MIC99: 200 µg/mL (≈ 462 µM)
Aspergillus clavatus
  MIC: 500 µg/mL (≈ 1160 µM)
Escherichia coli
  MIC99: 500 µg/mL (≈ 1160 µM)
[2]
  MIC: 500 µg/mL (≈ 1160 µM)
Klebsiella pneumoniae
  MIC99: 200 µg/mL (≈ 462 µM)
Streptococcus pyogenes
  MIC99: 200 µg/mL (≈ 462 µM)

## NYSTATIN
Candida albicans
  MIC: 100 µg/mL
Aspergillus niger
  MIC: 100 µg/mL
Aspergillus clavatus
  MIC: 100 µg/mL

## CO[C@H]1/C=C/O[C@@]2(C)Oc3c(C)c(O)c4c(O)c(c(/C=N/N5CCN(C)CC5)c(O)c4c3C2=O)NC(=O)/C(C)=C\C=C\[C@H](C)[C@H](O)[C@@H](C)[C@@H](O)[C@@H](C)[C@H](OC(C)=O)[C@@H]1C [RIFAMPIN]
[8]
  inhibition of growth at 40 µg/mL: 98%
[2]
  MIC: 40 µg/mL (≈ 48.6 µM)
